Source: PubChem
Apaf1 inhib = inhibitors of human Apaf-1 apoptosome, primary screen, biochemical, DEVD-Rh110 fluorescence, uHTS; inhibition, % at 20 µM; AID 489030, 2010; reconstituted apoptosome caspase-3 activity; Apoptotic protease-activating factor 1 (Homo sapiens), O14727; 330,000 tested, 0.71% active; active = inhibition of at least 40% at 20 µM;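 note: plate controls were DMSO wells for no effect and DEVD-CHO caspase inhibitor wells for full effect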
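System: Apoptosome proteins | Medium: Hepes pH 7.5 with detergent and BSA | Also added: Cytochrome c trigger plus (Z-DEVD)2-Rh110 caspase-3 substrate | Incubation: 30 min compound preincubation, 50 min activation, room temperature | Detection: Rhodamine 110 fluorescence at Ex 480/Em 540 nm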
UBC13 polyUb = UBC13 polyubiquitin chain formation inhibitors, primary screen, biochemical, TR-FRET, uHTS; 330,000 tested, 0.47% active; AID 485273, 2010; inhibition, % at 20 µM; in the data active = inhibition above about 45%, passing the limit was not always enough
UPR CHOP act = activators of apoptotic CHOP UPR arm, primary screen, cell-based, CHO-CHOP luciferase reporter, luminescence, uHTS | UPR activation; percent of tunicamycin response over DMSO baseline | activation, % at 10 µM | 330,000 tested, 0.34% active | AID 449763, 2010;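 active = at 10 µM dose, activation of 40% or more, normalized to positive control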;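 note: 100% = tunicamycin at 10 µg/mL and 0% = DMSO alone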
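Assay system: CHO cells with stable CHOP pathway luciferase reporter; Buffer or medium: F12 plus 10% serum; Times: 16-18 h cell attachment, then 6 h compound exposure, 37 °C; Signal: luciferase luminescence; Read-out basis: percent activation relative to tunicamycin control; Control set: tunicamycin high control, DMSO low control.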
Mdm2-MdmX inh = inhibitors of human Mdm2-MdmX association, primary screen, cell-based, luminescence, split luciferase, SaOS-2, uHTS; Protein Mdm4 (Homo sapiens) + E3 ubiquitin-protein ligase Mdm2 (Homo sapiens), …; SaOS-2 split-luciferase Mdm2/MdmX complementation; inhibition, % at 8 µM; 330,000 tested, 3% active;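 active = inhibition of at least 50% at 8 µM in the primary screen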
XBP1 UPR activ = activators of adaptive XBP1 UPR arm, primary screen, cell-based, CHO-XBP1 luciferase reporter, luminescence, uHTS. activation, % at 20 µM. IRE1-XBP1 UPR activation; percent of tunicamycin response, DMSO as zero. AID 463104, 2010. 330,000 tested, 0.33% active;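 active = versus positive control, 20 µM dose yields 30% or more activation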;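 note: 100% = tunicamycin at 10 µg/mL and 0% = DMSO only wells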
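Test system: CHO-XBP1 luciferase reporter cells | Buffer or medium: Serum-containing F12 medium, 10% FBS | Schedule: 6 h compound exposure at 37 °C, 5% CO2 | Detection: Steady-Glo luciferase glow luminescence, 10 min after reagent addition | Read-out basis: Activation, % of tunicamycin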
Apaf-1 inh conf2 = Apaf-1 inhibitors, single-dose retest, confirmation, biochemical, fluorescence, DEVD-Rh110, 20 µM; reconstituted apoptosome, caspase-3 DEVD-Rh110 fluorescence; 1,800 tested, 25% active; inhibition, % at 20 µM; shares compounds with Apaf1 inhib;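 active = mean inhibition of at least 40% at 20 µM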;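 note: plate controls were DMSO wells for no effect and DEVD-CHO caspase inhibitor control wells for full effect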
Rh110 interf inh = Rh110 fluorescence interference by putative Apaf-1 inhibitors, confirmation, artefact control for Apaf-1 inhibitor project, biochemical, 20 µM; activation (fluorescence interference), % at 20 µM; shares compounds with Apaf1 inhib; quenched caspase reaction; 1,800 tested, under 10 active;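 active = signal rise of 40% or more at 20 µM, treated as a fluorescence artifact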
Fluor interf inh = fluorescence interference of Apaf-1 inhibitor hits, dose response, artefact control for Apaf-1 inhibitor project; shares compounds with Apaf1 inhib; fluorescence interference counterscreen, Apaf-1 assay format; IC50, µM; 460 tested, under 10 active; call rule not given here
Starred values were filed as active, the others as inactive; nt = no result given. The list is not random: actives were taken first. Their share in the collection is about 4.1%.

SMILES	Apaf1 inhib	UBC13 polyUb	UPR CHOP act	Mdm2-MdmX inh	XBP1 UPR activ	Apaf-1 inh conf2	Rh110 interf inh	others
O=C1OCC2=C1C(c1ccccc1)CC(=O)N2c1ccccc1 (stereo unspecified)	2	3	3	-30	-3	nt	nt
Nc1cccc2c1nnn2C1OC(CO)C(O)C(O)C1O (stereo unspecified)	1	4	3	19	-3	nt	nt
CCOC(=O)c1ccc(N2C(=O)c3cccc4c(C(=O)O)ccc(c34)C2=O)cc1	2	-10	1	10	-3	nt	nt
COc1ccc2nc3ccccc3nc2c1N	92*	-371	3	-3	4	21	-2
Cc1cccc(NC(=O)CSc2nnc(-c3cc(C)[nH]n3)n2N)c1	-9	7	1	9	-3	nt	nt
CCCCOC(=O)c1nc[nH]c1C(=O)OCCCC	3	-21	2	-17	5	nt	nt
CC(=O)OCCCNc1cc(SCc2ccco2)c2nonc2c1[N+](=O)[O-]	74*	-32	-1	4	-2	0	-2
Cc1cc(C(=O)N/N=C/c2c(C)[nH]n(-c3ccccc3)c2=O)n[nH]1	77*	-10	1	12	-5	80*	2	Fluor interf inh=>100
CCCn1nc(C(=O)NCCN2CCOCC2)c2ccccc2c1=O	2	-7	-2	16	-4	nt	nt
CNC[C@@H]1Oc2ccc(NC(=O)Nc3ccccc3)cc2C(=O)N([C@@H](C)CO)C[C@H]1C	12	16	0	-12	-2	nt	nt
Cc1ccc(NC(=S)Nc2cccc3cnccc23)cc1C	53*	-48	3	5	0	23	11
Cc1cccc(N2CCN(C(=O)c3ccc4nc(-c5ccco5)c(-c5ccco5)nc4c3)CC2C)c1 (stereo unspecified)	60*	-32	1	21	-1	22	-1
O=C1NCCc2c1[nH]c1ccccc21	6	4	0	11	0	nt	nt
CC(CNC(=O)c1ccc(-c2ccccc2)cc1)CN(C)C (stereo unspecified)	-9	0	-1	15	-1	nt	nt
CC1=NN(c2ccccc2)C(=O)/C1=C/c1cccs1	90*	-19	0	27	1	12	3
COCCOc1cc(NCc2ccccc2)c2ncn(C(C)C)c2c1	68*	-7	-1	19	-1	29	1
Cc1cccnc1NC(=O)c1ccc(OCC2CCCO2)cc1 (stereo unspecified)	54*	19	2	-17	1	34	6
CC(=O)Nc1cccc(NC(=S)Nc2cccc3ccccc23)c1	97*	-9	6	15	3	16	1
C/C(=N\NC(=O)Cc1ccc(Cl)cc1)c1ccc(F)cc1	9	2	2	4	-4	nt	nt
O=C(O)CC(NC(=O)c1sc2ccccc2c1Cl)c1ccc(OC2CCCC2)cc1 (stereo unspecified)	44*	-14	-1	-3	-1	11	1
Cc1ccc(NC(=S)Nc2cccc3cnccc23)cc1	96*	-50	3	-28	-2	20	-1
